Data reported in ChEMBL document CHEMBL1154647, “Synthesis, spectral characterization and biological evaluation of phosphorylated derivatives of galanthamine” (Eur J Med Chem, 2010).
Converted amounts (≈) assume the structure as drawn.

Test system: Brain
Test: Antioxidant activity in Wistar rat brain assessed as reduction in glutathione content
Assay type: functional, tissue-based
Conditions: not given
In short: (§1)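 Wistar rat brain was homogenised 1:40 (w/v) in 0.1 M phosphate buffer, pH 7.4, with 1 mM EDTA. Total glutathione (GSH + GSSG) and reduced GSH were assayed spectrophotometrically from optical density, using net rate against a standard-curve slope and intercept, times a dilution factor. Homogenate protein was measured by the Lowry method.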

Point of comparison: `COc1ccc2c3c1O[C@H]1C[C@@H](OP(=O)(Oc4ccc([N+](=O)[O-])cc4)SCCO)C=C[C@@]31CCN(C)C2` (some centres undefined), EC50 1.49 µg/mL (≈ 2.72 µM). Against it:
- VITAMIN E — 1.5-fold lower, 0.99 µg/mL
- COc1ccc2c3c1O[C@H]1C[C@@H](OP(=O)(NCCO)N(CCCl)CCCl)C=C[C@@]31CCN(C)C2 (some centres undefined) — within 1.5-fold, 1.03 µg/mL (≈ 1.93 µM)

Test system: Brain
Test: Antioxidant activity in Wistar rat brain assessed as glutathione content
Assay type: functional
Conditions: not given
In short: as §1

Point of comparison: `COc1ccc2c3c1O[C@H]1C[C@@H](OP(=O)(NCCO)N(CCCl)CCCl)C=C[C@@]31CCN(C)C2` (some centres undefined), Activity 4.73 µg/mL. Against it:
- COc1ccc2c3c1O[C@H]1C[C@@H](OP(=O)(Oc4ccc([N+](=O)[O-])cc4)SCCO)C=C[C@@]31CCN(C)C2 (some centres undefined) — within 1.5-fold, 4.77 µg/mL

Target: not listed separately
Test: Inhibition of superoxide dismutase in Wistar rat brain
Assay type: tissue-based
Conditions: not given

Point of comparison: VITAMIN E, EC50 1.03 µg/mL. Against it:
- COc1ccc2c3c1O[C@H]1C[C@@H](OP(=O)(NCCO)N(CCCl)CCCl)C=C[C@@]31CCN(C)C2 (some centres undefined) — within 1.5-fold, 1.28 µg/mL (≈ 2.4 µM)
- COc1ccc2c3c1O[C@H]1C[C@@H](OP(=O)(Oc4ccc([N+](=O)[O-])cc4)SCCO)C=C[C@@]31CCN(C)C2 (some centres undefined) — 1.5-fold higher, 1.55 µg/mL (≈ 2.83 µM)

Test system: Staphylococcus aureus
Test: Antibacterial activity against Staphylococcus aureus at 2 mg/mL after 18 hrs by disc diffusion assay
Assay type: functional
Conditions: read-out: IZ
In short: (§2)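 Bacteria were grown in nutrient broth at 37 °C for 18 h on a rotary shaker at 150 rpm. Compounds were dissolved in DMF. Nutrient agar plates were dried at 35–36 °C for about 30 min, and test strains were spread on the surface. Discs were applied, and plates were inverted and incubated at 37 °C. A DMF blank was run.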

Point of comparison: `COc1ccc2c3c1O[C@H]1C[C@@H](OP(=O)(NCCO)N(CCCl)CCCl)C=C[C@@]31CCN(C)C2` (some centres undefined), zone of inhibition at 2000 µg/mL 4.78 mm. Against it:
- COc1ccc2c3c1O[C@H]1C[C@@H](OP(=O)(Oc4ccc([N+](=O)[O-])cc4)SCCO)C=C[C@@]31CCN(C)C2 (some centres undefined) — higher, 4.91 mm

Test system: Bacillus subtilis
Test: Antibacterial activity against Bacillus subtilis at 2 mg/mL after 18 hrs by disc diffusion assay
Assay type: functional
Conditions: read-out: IZ
In short: as §2

Point of comparison: `COc1ccc2c3c1O[C@H]1C[C@@H](OP(=O)(NCCO)N(CCCl)CCCl)C=C[C@@]31CCN(C)C2` (some centres undefined), zone of inhibition at 2000 µg/mL 3.46 mm. Against it:
- COc1ccc2c3c1O[C@H]1C[C@@H](OP(=O)(Oc4ccc([N+](=O)[O-])cc4)SCCO)C=C[C@@]31CCN(C)C2 (some centres undefined) — lower, 3.06 mm

Test system: Escherichia coli
Test: Antibacterial activity against Escherichia coli at 2 mg/mL after 18 hrs by disc diffusion assay
Assay type: functional
Conditions: read-out: IZ
In short: as §2

Point of comparison: `COc1ccc2c3c1O[C@H]1C[C@@H](OP(=O)(Oc4ccc([N+](=O)[O-])cc4)SCCO)C=C[C@@]31CCN(C)C2` (some centres undefined), zone of inhibition at 2000 µg/mL 4.38 mm. Against it:
- COc1ccc2c3c1O[C@H]1C[C@@H](OP(=O)(NCCO)N(CCCl)CCCl)C=C[C@@]31CCN(C)C2 (some centres undefined) — lower, 3.86 mm

Test system: Brain
Test: Antioxidant activity in Wistar rat brain assessed as superoxide dismutase content
Assay type: functional
Conditions: not given

Point of comparison: `COc1ccc2c3c1O[C@H]1C[C@@H](OP(=O)(NCCO)N(CCCl)CCCl)C=C[C@@]31CCN(C)C2` (some centres undefined), Activity 29.86 µg/mL. Against it:
- COc1ccc2c3c1O[C@H]1C[C@@H](OP(=O)(Oc4ccc([N+](=O)[O-])cc4)SCCO)C=C[C@@]31CCN(C)C2 (some centres undefined) — within 1.5-fold, 29.69 µg/mL

Target: T1, Catalase (Rattus norvegicus, UniProt P04762)
T1 sequence (P04762 whole entry): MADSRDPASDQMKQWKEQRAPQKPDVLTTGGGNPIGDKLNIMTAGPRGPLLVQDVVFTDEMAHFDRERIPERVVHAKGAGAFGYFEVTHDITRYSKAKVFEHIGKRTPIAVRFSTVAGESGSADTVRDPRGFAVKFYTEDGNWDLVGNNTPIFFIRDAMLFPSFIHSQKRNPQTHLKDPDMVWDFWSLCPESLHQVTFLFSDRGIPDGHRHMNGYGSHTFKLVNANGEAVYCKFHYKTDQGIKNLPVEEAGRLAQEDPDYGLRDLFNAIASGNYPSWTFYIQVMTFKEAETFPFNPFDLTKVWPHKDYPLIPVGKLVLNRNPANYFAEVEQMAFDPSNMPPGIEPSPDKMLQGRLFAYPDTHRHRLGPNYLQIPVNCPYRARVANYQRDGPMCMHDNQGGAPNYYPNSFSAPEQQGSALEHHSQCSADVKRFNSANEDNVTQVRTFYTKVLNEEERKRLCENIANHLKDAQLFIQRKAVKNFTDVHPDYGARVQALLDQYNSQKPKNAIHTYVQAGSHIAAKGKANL
Test: Inhibition of catalase in Wistar rat brain
Conditions: not given

Point of comparison: `COc1ccc2c3c1O[C@H]1C[C@@H](OP(=O)(Oc4ccc([N+](=O)[O-])cc4)SCCO)C=C[C@@]31CCN(C)C2` (some centres undefined), EC50 4.25 µg/mL (≈ 7.75 µM). Against it:
- VITAMIN E — 2.9-fold lower, 1.48 µg/mL
- COc1ccc2c3c1O[C@H]1C[C@@H](OP(=O)(NCCO)N(CCCl)CCCl)C=C[C@@]31CCN(C)C2 (some centres undefined) — 2.8-fold lower, 1.52 µg/mL (≈ 2.84 µM)

Test system: Brain
Test: Antioxidant activity in Wistar rat brain assessed as lipid peroxidation
Assay type: functional, tissue-based
Conditions: not given

Point of comparison: `COc1ccc2c3c1O[C@H]1C[C@@H](OP(=O)(NCCO)N(CCCl)CCCl)C=C[C@@]31CCN(C)C2` (some centres undefined), Activity 72.3 µg/mL. Against it:
- COc1ccc2c3c1O[C@H]1C[C@@H](OP(=O)(Oc4ccc([N+](=O)[O-])cc4)SCCO)C=C[C@@]31CCN(C)C2 (some centres undefined) — within 1.5-fold, 72.8 µg/mL

Test system: Klebsiella pneumoniae
Test: Antibacterial activity against Klebsiella pneumoniae after 18 hrs
Assay type: functional
Conditions: not given

Point of comparison: `COc1ccc2c3c1O[C@H]1C[C@@H](OP(=O)(NCCO)N(CCCl)CCCl)C=C[C@@]31CCN(C)C2` (some centres undefined), MIC 0.15 µg/mL (≈ 0.281 µM). Against it:
- COc1ccc2c3c1O[C@H]1C[C@@H](OP(=O)(Oc4ccc([N+](=O)[O-])cc4)SCCO)C=C[C@@]31CCN(C)C2 (some centres undefined) — 2.4-fold higher, 0.36 µg/mL (≈ 0.656 µM)

Test system: Klebsiella pneumoniae
Test: Antibacterial activity against Klebsiella pneumoniae at 2 mg/mL after 18 hrs by disc diffusion assay
Assay type: functional
Conditions: read-out: IZ
In short: as §2

Point of comparison: `COc1ccc2c3c1O[C@H]1C[C@@H](OP(=O)(Oc4ccc([N+](=O)[O-])cc4)SCCO)C=C[C@@]31CCN(C)C2` (some centres undefined), zone of inhibition at 2000 µg/mL 5.01 mm. Against it:
- COc1ccc2c3c1O[C@H]1C[C@@H](OP(=O)(NCCO)N(CCCl)CCCl)C=C[C@@]31CCN(C)C2 (some centres undefined) — lower, 4.45 mm

Test system: Escherichia coli
Test: Antibacterial activity against Escherichia coli after 18 hrs
Assay type: functional
Conditions: not given

Point of comparison: `COc1ccc2c3c1O[C@H]1C[C@@H](OP(=O)(NCCO)N(CCCl)CCCl)C=C[C@@]31CCN(C)C2` (some centres undefined), MIC 0.35 µg/mL (≈ 0.655 µM). Against it:
- COc1ccc2c3c1O[C@H]1C[C@@H](OP(=O)(Oc4ccc([N+](=O)[O-])cc4)SCCO)C=C[C@@]31CCN(C)C2 (some centres undefined) — within 1.5-fold, 0.34 µg/mL (≈ 0.62 µM)

Test system: Klebsiella pneumoniae
Test: Antibacterial activity against Klebsiella pneumoniae at 1 mg/mL after 18 hrs by disc diffusion assay
Assay type: functional
Conditions: read-out: IZ
In short: as §2

Point of comparison: `COc1ccc2c3c1O[C@H]1C[C@@H](OP(=O)(NCCO)N(CCCl)CCCl)C=C[C@@]31CCN(C)C2` (some centres undefined), zone of inhibition at 1000 µg/mL 1.47 mm. Against it:
- COc1ccc2c3c1O[C@H]1C[C@@H](OP(=O)(Oc4ccc([N+](=O)[O-])cc4)SCCO)C=C[C@@]31CCN(C)C2 (some centres undefined) — higher, 2.36 mm

Test system: Staphylococcus aureus
Test: Antibacterial activity against Staphylococcus aureus after 18 hrs
Assay type: functional
Conditions: not given

Point of comparison: `COc1ccc2c3c1O[C@H]1C[C@@H](OP(=O)(NCCO)N(CCCl)CCCl)C=C[C@@]31CCN(C)C2` (some centres undefined), MIC 0.29 µg/mL (≈ 0.543 µM). Against it:
- COc1ccc2c3c1O[C@H]1C[C@@H](OP(=O)(Oc4ccc([N+](=O)[O-])cc4)SCCO)C=C[C@@]31CCN(C)C2 (some centres undefined) — the same, 0.29 µg/mL (≈ 0.529 µM)

Test system: Brain
Test: Antioxidant activity in Wistar rat brain assessed as inhibition of lipid peroxidation
Assay type: functional, tissue-based
Conditions: not given

Point of comparison: `COc1ccc2c3c1O[C@H]1C[C@@H](OP(=O)(NCCO)N(CCCl)CCCl)C=C[C@@]31CCN(C)C2` (some centres undefined), EC50 1.42 µg/mL (≈ 2.66 µM). Against it:
- VITAMIN E — within 1.5-fold, 1.22 µg/mL
- COc1ccc2c3c1O[C@H]1C[C@@H](OP(=O)(Oc4ccc([N+](=O)[O-])cc4)SCCO)C=C[C@@]31CCN(C)C2 (some centres undefined) — 1.9-fold higher, 2.64 µg/mL (≈ 4.81 µM)

Test system: Brain
Test: Antioxidant activity in Wistar rat brain assessed as catalase content
Assay type: functional
Conditions: not given

Point of comparison: `COc1ccc2c3c1O[C@H]1C[C@@H](OP(=O)(NCCO)N(CCCl)CCCl)C=C[C@@]31CCN(C)C2` (some centres undefined), Activity 287.59 µg/mL. Against it:
- COc1ccc2c3c1O[C@H]1C[C@@H](OP(=O)(Oc4ccc([N+](=O)[O-])cc4)SCCO)C=C[C@@]31CCN(C)C2 (some centres undefined) — within 1.5-fold, 288.58 µg/mL

Test system: Escherichia coli
Test: Antibacterial activity against Escherichia coli at 1 mg/mL after 18 hrs by disc diffusion assay
Assay type: functional
Conditions: read-out: IZ
In short: as §2

Point of comparison: `COc1ccc2c3c1O[C@H]1C[C@@H](OP(=O)(NCCO)N(CCCl)CCCl)C=C[C@@]31CCN(C)C2` (some centres undefined), zone of inhibition at 1000 µg/mL 1.32 mm. Against it:
- COc1ccc2c3c1O[C@H]1C[C@@H](OP(=O)(Oc4ccc([N+](=O)[O-])cc4)SCCO)C=C[C@@]31CCN(C)C2 (some centres undefined) — higher, 3.62 mm

Test system: Bacillus subtilis
Test: Antibacterial activity against Bacillus subtilis at 1 mg/mL after 18 hrs by disc diffusion assay
Assay type: functional
Conditions: read-out: IZ
In short: as §2

Point of comparison: `COc1ccc2c3c1O[C@H]1C[C@@H](OP(=O)(NCCO)N(CCCl)CCCl)C=C[C@@]31CCN(C)C2` (some centres undefined), zone of inhibition at 1000 µg/mL 2.22 mm. Against it:
- COc1ccc2c3c1O[C@H]1C[C@@H](OP(=O)(Oc4ccc([N+](=O)[O-])cc4)SCCO)C=C[C@@]31CCN(C)C2 (some centres undefined) — lower, 1.81 mm

Test system: Bacillus subtilis
Test: Antibacterial activity against Bacillus subtilis after 18 hrs
Assay type: functional
Conditions: not given

Point of comparison: `COc1ccc2c3c1O[C@H]1C[C@@H](OP(=O)(Oc4ccc([N+](=O)[O-])cc4)SCCO)C=C[C@@]31CCN(C)C2` (some centres undefined), MIC 0.1 µg/mL (≈ 0.182 µM). Against it:
- COc1ccc2c3c1O[C@H]1C[C@@H](OP(=O)(NCCO)N(CCCl)CCCl)C=C[C@@]31CCN(C)C2 (some centres undefined) — within 1.5-fold, 0.11 µg/mL (≈ 0.206 µM)

Test system: Staphylococcus aureus
Test: Antibacterial activity against Staphylococcus aureus at 1 mg/mL after 18 hrs by disc diffusion assay
Assay type: functional
Conditions: read-out: IZ
In short: as §2

Point of comparison: `COc1ccc2c3c1O[C@H]1C[C@@H](OP(=O)(Oc4ccc([N+](=O)[O-])cc4)SCCO)C=C[C@@]31CCN(C)C2` (some centres undefined), zone of inhibition at 1000 µg/mL 2.5 mm. Against it:
- COc1ccc2c3c1O[C@H]1C[C@@H](OP(=O)(NCCO)N(CCCl)CCCl)C=C[C@@]31CCN(C)C2 (some centres undefined) — lower, 1.47 mm
